Calls of active or inactive are those of the source. Rule as the data show it, unless noted: active = inhibition above about 30%; inactive = the rest.

Results on eleven molecules are retold here after PubChem BioAssay.

Test [1] is described as follows: reduced viability of SK-BR-3 breast cancer cells – cell-based, 24 h, human, pilot screen (AID 572;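 active = viability at or below 10% of carrier control in both of two separate runs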;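 also: compound exposure lasted between 18 and 24 h rather than exactly 24 h; 100% = carrier-treated control wells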). Particulars: SK-BR-3 viability, CellTiter-Glo luminescence, at 10 µM, stronger effect = lower value. (In general: Cellular ATP, detected with luciferase, serves as a proxy for viable cell number.)
A short description of test [2]: HUVEC growth inhibition – cell-based, human, primary screen (AID 575;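 active = viability at or below 30% in both replicate assays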;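 also: 100% = median of untreated cell wells with 0.1% DMSO on each plate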). Particulars: HUVEC proliferation, CellTiter-Glo luminescence, 72 h; at 10 µM; stronger effect = lower value. An outline of the steps: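 Test system: primary human umbilical vein endothelial cells; medium: endothelial basal medium with 2% FBS plus growth supplements; dosing: 10 µM compound only; times: 72 h treatment at 37 °C; signal: CTG luminescence; read-out: % viability relative to median vehicle-well signal on each plate; control set: vehicle and MePR control wells; plate: 384-well, collagen-coated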

Test [3] can be described thus: H69AR cell proliferation blockers – human, duplicate replicates, primary screen (AID 580;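 active = viability at or under a set limit in both replicates, limit being median viability minus 3 SD, cut at about 48% in these data, passing the limit was not always enough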;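 also: 100% = mean luminescence of untreated wells and 0% = no signal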). The note with it: H69AR lung tumor cells viability, ATP luminescence, 72 h; at 10 µM; stronger effect = lower value.
A short description of test [4]: MRP1 drug-resistance reversers in H69AR cells – cell-based, doxorubicin co-treatment, pilot screen (AID 601;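 active = viability loss from added drug above about 55%, and viability with drug at most 40%, in both replicates, limit read from the data, passing the limit was not always enough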). The note with it: CellTiter-Glo, 72 h, at 10 µM; for differential viability (reversal): stronger effect = higher value.
A short description of test [5]: yeast transport mutant growth inhibition pilot in 384-well plates, post-Golgi transport modulator project (AID 636; in the data active = inhibition above about 31%). Particulars: absorbance 615 nm, about 18 h, stronger effect = higher value.
Test [6] in a line: growth suppression of yeast trafficking mutant, preliminary HTS, modulators of trafficking downstream of Golgi apparatus project, 1536-format plate, OD 615 nm (AID 637). Particulars: yeast transport mutant growth, absorbance 615 nm, 18 h; stronger effect = higher value.
Where [7] appears, read: H69AR cells + 2 uM doxorubicin, measured here: viability with 2 uM doxorubicin, stronger effect = lower value.
Where [8] appears, read: H69AR cells, compound alone cytotoxicity.

A word on the viability: it is a read-out of living cells in per cent, often relative to untreated cells. The inhibition is the relative decrease from the control value, in per cent. With `Nn1c(SCC(=O)Nc2ccccc2)nnc1-c1cccnc1`, the viability in test [1] was 78% (inactive); in test [2], 96.9% (inactive); in test [3] it was 88.1% (inactive); in test [4] (setting [7]) it was 85.8%; in test [4] (setting [8]), 88.1%. The differential viability (reversal) in test [4] (H69AR cells + 2 uM doxorubicin) was 2.29% (inactive). The inhibition in test [5] is -8% (inactive); in test [6] it was 3.64% (inactive).

As to `CCC1CCCCN1CCCNC(=O)c1ccc(CS(=O)(=O)Cc2ccccc2F)o1` (stereo not drawn), the viability in test [1] is 106% (inactive); in test [2], 114% (inactive); in test [3] it was 92.9% (inactive); in test [4] (setting [7]), 105%; in test [4] (setting [8]) it was 92.9%. For the same molecule, in test [4] (H69AR cells + 2 uM doxorubicin), the differential viability (reversal) is -12.3% (inactive). Further, the inhibition in test [5] was -7.4% (inactive); in test [6], 2.73% (inactive).

On to `CCCNC(=O)C1CN(S(=O)(=O)c2ccccc2)CCN1S(=O)(=O)c1ccccc1` (stereo not drawn), for which the viability in test [1] was 103% (inactive); in test [2] it was 108% (inactive); in test [3], 99.2% (inactive); in test [4] (setting [7]), 89.4%; in test [4] (setting [8]), 99.2%. In test [4] (H69AR cells + 2 uM doxorubicin), the differential viability (reversal) is 9.82% (inactive). Moreover, the inhibition is 4.42% (inactive) in test [5] and 3.77% (inactive) in test [6].

Take `Cc1ccc(-c2nn(-c3ccccc3)cc2/C=C(\C#N)c2cccc(C#N)c2)o1`: the viability in test [1] was 71% (inactive); in test [2] it was 92% (inactive); in test [3], 71.6% (inactive); in test [4] (setting [7]), 73.3%; in test [4] (setting [8]), 71.6%. For the same molecule, the differential viability (reversal) in test [4] (H69AR cells + 2 uM doxorubicin) was -1.65% (inactive). For the same molecule, the inhibition was -9.32% (inactive) in test [5] and 5.27% (inactive) in test [6].

As for `CCC1(C(=O)OC)NC(c2cccc(F)c2)C2C(=O)N(C)C(=O)C21` (stereo not drawn), the viability in test [1] was 91% (inactive); in test [2], 96.1% (inactive); in test [3], 88.3% (inactive); in test [4] (setting [7]), 89.8%; in test [4] (setting [8]) it was 88.3%. Besides, in test [4] (H69AR cells + 2 uM doxorubicin), the differential viability (reversal) is -1.59% (inactive). The results for the inhibition in test [5] and in test [6] were -6.08% (inactive) and 0.73% (inactive), respectively.

Turning to `CCCCNC(=O)CSc1nc2ccc(N3CCOCC3)cc2c(=O)n1CCc1ccccc1`, the viability in test [1] was 95.5% (inactive); in test [2], 70.1% (inactive); in test [3], 69.3% (inactive); in test [4] (setting [7]) it was 51.3%; in test [4] (setting [8]), 69.3%. For the same molecule, the differential viability (reversal) in test [4] (H69AR cells + 2 uM doxorubicin) is 18.1% (inactive). The inhibition in test [5] was -7.16% (inactive); in test [6], 4.13% (inactive).

Turning to `CCCc1cc(N2CCCC2)n2nc(C)c(-c3ccccc3)c2n1`, the viability in test [1] was 64% (inactive); in test [2], 94.7% (inactive); in test [3], 76.6% (inactive); in test [4] (setting [7]), 80.2%; in test [4] (setting [8]), 76.6%. In test [4] (H69AR cells + 2 uM doxorubicin), the differential viability (reversal) was -3.64% (inactive). Besides, the figures for the inhibition in test [5] and in test [6] were -4.93% (inactive) and 5.27% (inactive), respectively.

For the molecule `CCOC(=O)N(C)c1ccc(C(O)(C(F)(F)F)C(F)(F)F)cc1`, the viability in test [1] is 92% (inactive); in test [2] it was 91.7% (inactive); in test [3], 102% (inactive); in test [4] (setting [7]), 97.1%; in test [4] (setting [8]), 102%. Further, the differential viability (reversal) in test [4] (H69AR cells + 2 uM doxorubicin) is 5.16% (inactive). The inhibition in test [5] is 1.76% (inactive); in test [6], -6.55% (inactive).

On to `O=C(c1cccs1)N(Cc1ccco1)Cc1cc2ccccc2[nH]c1=O`, for which the viability in test [1] was 86% (inactive); in test [2], 110% (inactive); in test [3] it was 82.2% (inactive); in test [4] (setting [7]) it was 88.7%; in test [4] (setting [8]) it was 82.2%. The differential viability (reversal) in test [4] (H69AR cells + 2 uM doxorubicin) is -6.47% (inactive). The inhibition in test [5] is 4.19% (inactive); in test [6], -4.91% (inactive).

Regarding `CCOc1cc(C(=O)N(C)Cc2cc3ccccc3[nH]c2=O)cc(OCC)c1OCC`, the viability in test [1] is 92% (inactive); in test [2], 107% (inactive); in test [3], 98.6% (inactive); in test [4] (setting [7]), 96.6%; in test [4] (setting [8]) it was 98.6%. In test [4] (H69AR cells + 2 uM doxorubicin), the differential viability (reversal) is 2.04% (inactive). For the same molecule, the inhibition was -7.43% (inactive) in test [5] and -4.18% (inactive) in test [6].

For the molecule `Cc1cc(Nc2ccccc2)n(-c2ccccc2)n1`, the viability in test [1] is 123% (inactive); in test [2], 94.3% (inactive); in test [3] it was 101% (inactive); in test [4] (setting [7]), 95.6%; in test [4] (setting [8]) it was 101%. In addition, the differential viability (reversal) in test [4] (H69AR cells + 2 uM doxorubicin) was 5.72% (inactive). In addition, the inhibition in test [5] was -1.1% (inactive); in test [6], -6.61% (inactive).
